Data taken from ChEMBL document CHEMBL1149415, “Discovery and structure-activity relationship of antagonists of B-cell lymphoma 2 family proteins with chemopotentiation activity in vitro and in vivo” (J Med Chem, 2006).
The source made the active and inactive calls. No cut-off for these calls is given here.

What was measured:
Bcl-2-like protein 1 [1] = molecular target: T1, Bcl-2-like protein 1 (Homo sapiens, UniProt Q07817); experiment: Binding affinity to Bcl-XL by fluorescence polarization assay
Target sequence in this assay (Q07817 whole entry): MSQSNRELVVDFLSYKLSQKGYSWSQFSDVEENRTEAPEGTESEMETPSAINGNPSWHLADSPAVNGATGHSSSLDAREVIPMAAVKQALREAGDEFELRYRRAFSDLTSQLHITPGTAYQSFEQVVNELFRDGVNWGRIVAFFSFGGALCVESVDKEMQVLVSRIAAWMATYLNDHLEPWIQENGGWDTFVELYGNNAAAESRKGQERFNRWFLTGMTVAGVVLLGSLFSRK

Bcl-2-like protein 1 [2] = molecular target: T1, Bcl-2-like protein 1; experiment: Inhibitory activity against Bcl-XL in presence of 1% human serum
Procedure, shortened: (§1)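 Competitive fluorescence polarization assay: serial compound dilutions compete with 30 nM f-Bad peptide (FITC-labelled) for binding to 60 nM Bcl-XL. Human serum (1%) or individual serum proteins are added to the assay buffer. Protein levels: HSA 0.42 mg/mL, HSA-III 0.146 mg/mL, α1-acid glycoprotein 0.0095 mg/mL. IC50 is calculated from duplicate values per determination.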
Target sequence in this assay (Q07817 whole entry): as above

Bcl-2-like protein 1 [3] = molecular target: T1, Bcl-2-like protein 1; experiment: Inhibitory activity against Bcl-XL in presence of HSA from 1% human serum; procedure, shortened: as §1
Target sequence in this assay (Q07817 whole entry): as above

Bcl-2-like protein 1 [4] = molecular target: T1, Bcl-2-like protein 1; details: 10 uM
Target sequence in this assay (Q07817 whole entry): as above

[5] = molecular target: Apoptosis regulator Bcl-2 (Homo sapiens, UniProt P10415); experiment: Binding affinity to Bcl2 by fluorescence polarization assay
Chain of Apoptosis regulator Bcl-2 (P10415 whole entry): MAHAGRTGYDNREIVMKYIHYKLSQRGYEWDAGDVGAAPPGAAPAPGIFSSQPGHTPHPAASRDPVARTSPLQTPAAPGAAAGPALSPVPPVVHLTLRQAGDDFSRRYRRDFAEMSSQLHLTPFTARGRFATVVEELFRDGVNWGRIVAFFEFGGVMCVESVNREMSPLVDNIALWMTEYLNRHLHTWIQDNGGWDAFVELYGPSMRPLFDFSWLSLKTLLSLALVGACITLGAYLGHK

Bcl-2-like protein 1 [6] = molecular target: T1, Bcl-2-like protein 1; experiment: Binding affinity to Bcl-XL in 1% human serum by fluorescence polarization assay
Target sequence in this assay (Q07817 whole entry): as the sequence (Q07817 whole entry) above

Bcl-2-like protein 1 [7] = molecular target: T1, Bcl-2-like protein 1; experiment: Inhibitory activity against Bcl-XL in presence of HSA3 from 1% human serum
Target sequence in this assay (Q07817 whole entry, looked up): as the sequence (Q07817 whole entry) above

Bcl-2-like protein 1 [8] = molecular target: T1, Bcl-2-like protein 1; experiment: Inhibitory activity against Bcl-XL in presence of alpha-1 acid glycoprotein from 1% human serum; procedure, shortened: as §1
Target sequence in this assay (Q07817 whole entry): as above

Bcl-2-like protein 1 [9] = molecular target: T1, Bcl-2-like protein 1; experiment: Activity towards mouse FL5.12 cell line transfected with Bcl-XL in presence of 3% fetal bovine serum; format: functional
Procedure, shortened: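 Bcl-XL-transfected murine FL5.12 (IL-3 dependent) grown in RPMI with 10% FBS and WEHI-3B conditioned medium as the IL-3 source. Switched to IL-3-depleted, FBS-free medium for 2 days. Then placed in gelatin assay medium (3.4 mg/mL bovine gelatin) or 3% FBS assay medium. Serial compound dilutions added for 24 h. Viability read by MTS or CellTiter-Glo; duplicate values per determination; EC50.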

A549 [10] = experiment: Antiproliferative activity against human A549 lung carcinoma cell xenograft tumor model in scid mice in presence of paclitaxel at MTD; format: functional
Procedure, shortened: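 A549 cells (5 × 10⁶ in 50% Matrigel) inoculated subcutaneously into flank; groups of equal tumor size (N = 10) assigned at ~250 mm³ (day 15). Dosing ip: agent 75 mg/kg/day days 16-36 in 5% Tween 80/20% PEG/75% 0.1 M NaPO₄ pH ~4.0; paclitaxel 30 mg/kg/day days 16, 20, 24. Calipers twice weekly, V = L × W²; %ILS as median time to 1 cm³.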

[11] = molecular target: Induced myeloid leukemia cell differentiation protein Mcl-1 (Homo sapiens, UniProt Q07820); experiment: Binding affinity to Mcl1
Chain of Induced myeloid leukemia cell differentiation protein Mcl-1 (Q07820 whole entry): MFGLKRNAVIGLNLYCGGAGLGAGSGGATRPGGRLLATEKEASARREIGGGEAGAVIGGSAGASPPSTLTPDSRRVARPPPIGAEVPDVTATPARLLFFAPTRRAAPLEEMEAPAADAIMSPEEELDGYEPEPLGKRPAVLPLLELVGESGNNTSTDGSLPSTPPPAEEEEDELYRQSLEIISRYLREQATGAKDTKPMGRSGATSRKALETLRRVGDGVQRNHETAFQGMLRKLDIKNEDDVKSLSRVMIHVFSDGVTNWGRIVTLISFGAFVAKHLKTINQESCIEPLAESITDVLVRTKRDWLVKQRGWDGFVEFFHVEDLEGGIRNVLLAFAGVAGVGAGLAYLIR

Bcl-2-like protein 2 = molecular target: T2, Bcl-2-like protein 2 (Homo sapiens, UniProt Q92843); experiment: Binding affinity to Bclw
T2 sequence (Q92843 whole entry): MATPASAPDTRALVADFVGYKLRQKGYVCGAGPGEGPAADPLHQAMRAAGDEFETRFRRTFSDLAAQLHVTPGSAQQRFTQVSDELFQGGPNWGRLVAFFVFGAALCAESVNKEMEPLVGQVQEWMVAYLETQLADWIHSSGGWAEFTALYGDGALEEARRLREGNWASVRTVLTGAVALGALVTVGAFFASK

A549 [12] = experiment: Effect on viability of human A549 lung carcinoma cells at 20 uM after 48h by MTS assay in presence of 10% fetal bovine serum; format: functional, cell-based
Procedure, shortened: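 A549 seeded in DMEM with 5% FBS the day before. Medium removed and UV-C applied (start 32 mJ/cm², halved each step), then compound added in DMEM with 10% FBS. Viability by MTS at 48 h post-exposure, expressed as percent of untreated samples.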

Albumin = Albumin (Homo sapiens, UniProt P02768); experiment: Binding affinity for human serum albumin domain III
Chain of Albumin (P02768 whole entry, the tested form may be a part): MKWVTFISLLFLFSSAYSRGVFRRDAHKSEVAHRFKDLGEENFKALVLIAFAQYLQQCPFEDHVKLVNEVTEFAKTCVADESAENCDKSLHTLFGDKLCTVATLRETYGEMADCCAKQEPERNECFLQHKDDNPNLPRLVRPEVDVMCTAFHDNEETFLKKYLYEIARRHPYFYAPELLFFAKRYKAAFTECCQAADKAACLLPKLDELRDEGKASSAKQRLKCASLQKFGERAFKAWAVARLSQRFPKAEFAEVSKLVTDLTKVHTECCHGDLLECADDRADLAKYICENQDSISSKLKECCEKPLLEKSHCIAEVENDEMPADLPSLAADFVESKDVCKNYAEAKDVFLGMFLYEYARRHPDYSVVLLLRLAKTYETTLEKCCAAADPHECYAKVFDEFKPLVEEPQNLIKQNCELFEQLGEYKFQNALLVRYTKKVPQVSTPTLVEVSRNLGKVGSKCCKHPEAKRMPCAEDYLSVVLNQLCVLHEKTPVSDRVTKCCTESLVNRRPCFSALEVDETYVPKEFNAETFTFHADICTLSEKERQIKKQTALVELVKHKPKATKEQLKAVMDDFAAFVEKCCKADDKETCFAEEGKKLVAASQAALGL

A549 [13] = experiment: Effect of viability of human A549 lung carcinoma cells at 20uM after 48h by MTS assay in presence of paclitaxel; format: functional, cell-based
Procedure, shortened: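 A549 seeded in DMEM with 5% FBS the day before. Pretreated 48 h with paclitaxel serial 3-fold dilutions from 20 nM, then coincubated 48 h with paclitaxel plus compound in DMEM with 0.34% gelatin (serum-free). Viability by MTS, normalized to untreated cells.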

| SMILES | Ki (Bcl-2-like protein 1 [1]) | Ki [5] | Ki (Bcl-2-like protein 1 [6]) | EC50 (Bcl-2-like protein 1 [9]) | also measured |
| --- | --- | --- | --- | --- | --- |
| O=C(NS(=O)(=O)c1ccc(NCCSc2ccccc2)c([N+](=O)[O-])c1)c1ccc(-c2ccc(F)cc2)cc1 | 0.036 µM | 0.433 µM | 2.5 µM |  | IC50 (Bcl-2-like protein 1 [2]): > 10 µM; IC50 (Bcl-2-like protein 1 [3]): > 10 µM; inhibition (Bcl-2-like protein 1 [4]): 1%; IC50 (Bcl-2-like protein 1 [7]): 6.3 µM; IC50 (Bcl-2-like protein 1 [8]): 0.122 µM |
| CN(C)CC[C@@H](CSc1ccccc1)Nc1ccc(S(=O)(=O)NC(=O)c2ccc(N3CCC(C)(C)CC3)cc2)cc1[N+](=O)[O-] | 0.252 µM | 1.26 µM | 3.85 µM | 16.1 µM |  |
| COc1cc(CN(C)C)ccc1-c1ccc(C(=O)NS(=O)(=O)c2ccc(NCCSc3ccccc3)c([N+](=O)[O-])c2)cc1 | 0.426 µM | 4.57 µM | 1 µM |  |  |
| O=C(NS(=O)(=O)c1ccc(NCCSc2ccccc2)c([N+](=O)[O-])c1)c1ccc(N2CCNCC2)cc1 | 2.52 µM |  | > 10 µM |  |  |
| CN(C)C(=O)N1CCN(c2ccc(C(=O)NS(=O)(=O)c3ccc(NCCSc4ccccc4)c([N+](=O)[O-])c3)cc2)CC1 | 0.294 µM | 3.54 µM | 0.869 µM |  |  |
| CN(C)CCC[C@H](CSc1ccccc1)Nc1ccc(S(=O)(=O)NC(=O)c2ccc(N3CCC(C)(C)CC3)cc2)cc1[N+](=O)[O-] | 0.0026 µM | 0.0921 µM | 0.728 µM | 14.1 µM |  |
| COc1cc(C(=O)N(C)C)ccc1-c1ccc(C(=O)NS(=O)(=O)c2ccc(NCCSc3ccccc3)c([N+](=O)[O-])c2)cc1 | 0.471 µM | 1.98 µM | > 10 µM |  |  |
| CN(C)C(=O)C[C@H](CSc1ccccc1)Nc1ccc(S(=O)(=O)NC(=O)c2ccc(N3CCC(C)(C)CC3)cc2)cc1[N+](=O)[O-] | 0.0031 µM | 0.075 µM | 1.79 µM | 15 µM |  |
| COc1cc(CCN(C)C)ccc1-c1ccc(C(=O)NS(=O)(=O)c2ccc(NCCSc3ccccc3)c([N+](=O)[O-])c2)cc1 | 0.665 µM | 3.26 µM | 0.998 µM |  |  |
| CN(C)CC[C@H](CSc1ccccc1)Nc1ccc(S(=O)(=O)NC(=O)c2ccc(N3CCC(C)(C)CC3)cc2)cc1[N+](=O)[O-] | 0.0008 µM | 0.067 µM | 0.36 µM | 5.1 µM | Activity (A549 [10]): 75%; Kd [11]: > 10 µM; Kd (Bcl-2-like protein 2): 0.459 µM; Activity (A549 [12]): Active; Kd (Albumin): 13.6 µM; Activity (A549 [13]): Active |

Now from value to molecule, other results behind:

| Ki (Bcl-2-like protein 1 [1]) | Ki [5] | Ki (Bcl-2-like protein 1 [6]) | EC50 (Bcl-2-like protein 1 [9]) | SMILES | also measured |
| --- | --- | --- | --- | --- | --- |
| 0.0011 µM | 0.055 µM | > 10 µM | 7 µM | CC1(C)CCN(c2ccc(C(=O)NS(=O)(=O)c3ccc(N[C@H](CCN4CCOCC4)CSc4ccccc4)c([N+](=O)[O-])c3)cc2)CC1 |  |
| 0.0008 µM | 0.07 µM | 0.0296 µM | 9 µM | COc1cc(CCCN2CCOCC2)ccc1-c1ccc(C(=O)NS(=O)(=O)c2ccc(N[C@H](CCCCN)CSc3ccccc3)c([N+](=O)[O-])c2)cc1 |  |
| < 0.0005 µM | 0.165 µM | > 10 µM | 2.11 µM | COc1cc(CCCN2CCOCC2)ccc1-c1ccc(C(=O)NS(=O)(=O)c2ccc(N[C@H](CCN3CCOCC3)CSc3ccccc3)c([N+](=O)[O-])c2)cc1 |  |
| < 0.0005 µM | 0.0588 µM | 0.215 µM | 6 µM | COc1cc(CCCN2CCOCC2)ccc1-c1ccc(C(=O)NS(=O)(=O)c2ccc(N[C@H](CCCCN(C)C)CSc3ccccc3)c([N+](=O)[O-])c2)cc1 |  |
| 0.0017 µM | 0.121 µM | 1 µM | 7.63 µM | COc1cc(CCCN2CCOCC2)ccc1-c1ccc(C(=O)NS(=O)(=O)c2ccc(N[C@@H](CSc3ccccc3)CC(=O)N(C)C)c([N+](=O)[O-])c2)cc1 |  |
| 0.0579 µM | 0.366 µM | 0.79 µM |  | COc1cc(CCC(=O)N2CCOCC2)ccc1-c1ccc(C(=O)NS(=O)(=O)c2ccc(NCCSc3ccccc3)c([N+](=O)[O-])c2)cc1 |  |
